In brackets after ≈: the same amount, converted by molar mass.
Columns and labels:
[1] = tested on: Mycobacterium tuberculosis; assay: Antimycobacterial activity against rifampin and isoniazid-susceptible Mycobacterium tuberculosis H37Rv ATCC 27294 after 5 days by Alamar blue assay; type: functional; details: 120 h
How it was run: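 Microplate Alamar Blue assay in Middlebrook 7H9 broth; compounds serially diluted on the plate, final concentrations […]. Plates sealed and incubated 37 °C for 5 days, then 1:1 Alamar Blue reagent/10% Tween 80 added and incubated a further 24 h. Blue scored as no growth, pink as growth; MIC is the lowest concentration preventing the blue-to-pink change.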

[2] = Cytotoxicity against mouse macrophages assessed as cell viability at 1 ug/mL after 18 hrs by MTT assay; type: cell-based, Macrophage; details: read-out: Activity
How it was run: (§1)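 Murine macrophages plated at 2.5 × 10⁶ cells/mL and held 1 h at 37 °C under 5% CO₂. Nonadherent cells were then flushed off with RPMI 1640. Adherent cells were exposed in triplicate to compound at 0.1, 1.0, 10.0 or 100, medium alone (live control) or 3% tween 20 (dead control). After 18 h MTT was added for 4 h. Formazan was dissolved in DMSO and A540 read.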

[3] = Cytotoxicity against mouse macrophages assessed as cell viability at 0.1 ug/mL after 18 hrs by MTT assay; type: cell-based, Macrophage; details: read-out: Activity; how it was run: as §1
[4] = Cytotoxicity against mouse macrophages assessed as cell viability at 10 ug/mL after 18 hrs by MTT assay; type: cell-based, Macrophage; details: read-out: Activity; how it was run: as §1
[5] = Cytotoxicity against mouse macrophages assessed as cell viability at 100 ug/mL after 18 hrs by MTT assay; type: cell-based, Macrophage; details: read-out: Activity; how it was run: as §1

Structure (SMILES) | MIC [1] | viability at 18 h, 1 ug/mL [2] | viability at 18 h, 0.1 ug/mL [3] | viability at 18 h, 10 ug/mL [4] | viability at 18 h, 100 ug/mL [5]
N#Cc1cccc(/C=N/NC(=O)c2ccncc2)c1 | 1.25 µg/mL (≈ 4.99 µM) | – | – | – | –
CCOc1ccccc1/C=N/NC(=O)c1ccncc1 | 1.25 µg/mL (≈ 4.64 µM) | – | – | – | –
COc1cccc(/C=N/NC(=O)c2ccncc2)c1 | 5 µg/mL (≈ 19.6 µM) | – | – | – | –
O=C(N/N=C/c1ccc(F)cc1)c1ccncc1 | 0.31 µg/mL (≈ 1.27 µM) | 100% | 100% | 97% | 96%
O=C(N/N=C/c1ccc(Br)cc1)c1ccncc1 | 5 µg/mL (≈ 16.4 µM) | – | – | – | –
O=C(N/N=C/c1ccccc1[N+](=O)[O-])c1ccncc1 | 5 µg/mL (≈ 18.5 µM) | – | – | – | –
O=C(N/N=C/c1ccccc1F)c1ccncc1 | 3.12 µg/mL (≈ 12.8 µM) | – | – | – | –
N#Cc1ccccc1/C=N/NC(=O)c1ccncc1 | 0.62 µg/mL (≈ 2.48 µM) | 100% | 100% | 100% | 95%
O=C(N/N=C/c1ccc([N+](=O)[O-])cc1)c1ccncc1 [N'-(4-NITROBENZYLIDENE)ISONICOTINOHYDRAZIDE] | 1.25 µg/mL (≈ 4.63 µM) | – | – | – | –
O=C(N/N=C/c1cccc(Cl)c1)c1ccncc1 [N'-(3-CHLOROBENZYLIDENE)ISONICOTINOHYDRAZIDE] | 0.31 µg/mL (≈ 1.19 µM) | 100% | 100% | 100% | 100%
COc1ccccc1/C=N/NC(=O)c1ccncc1 | 0.31 µg/mL (≈ 1.21 µM) | 100% | 100% | 100% | 98%
COc1ccc(/C=N/NC(=O)c2ccncc2)cc1 | 5 µg/mL (≈ 19.6 µM) | – | – | – | –
O=C(N/N=C/c1cccc(F)c1)c1ccncc1 | 3.12 µg/mL (≈ 12.8 µM) | – | – | – | –
O=C(N/N=C/c1ccc(Cl)cc1)c1ccncc1 | 0.31 µg/mL (≈ 1.19 µM) | 97% | 100% | 97% | 96%
O=C(N/N=C/c1ccccc1Cl)c1ccncc1 | 1.25 µg/mL (≈ 4.81 µM) | – | – | – | –
O=C(N/N=C/c1ccccc1)c1ccncc1 [N'-BENZYLIDENE ISONICOTINOHYDRAZIDE] | 3.12 µg/mL (≈ 13.9 µM) | – | – | – | –
O=C(N/N=C/c1ccccc1Br)c1ccncc1 | 5 µg/mL (≈ 16.4 µM) | – | – | – | –
O=C(N/N=C/c1cccc(O)c1)c1ccncc1 | 1.25 µg/mL (≈ 5.18 µM) | – | – | – | –
CO[C@H]1/C=C/O[C@@]2(C)Oc3c(C)c(O)c4c(O)c(c(/C=N/N5CCN(C)CC5)c(O)c4c3C2=O)NC(=O)/C(C)=C\C=C\[C@H](C)[C@H](O)[C@@H](C)[C@@H](O)[C@@H](C)[C@H](OC(C)=O)[C@@H]1C [RIFAMPIN] | 1 µg/mL (≈ 1.22 µM) | – | – | – | –
O=C(N/N=C/c1cccc(Br)c1)c1ccncc1 | 2.5 µg/mL (≈ 8.22 µM) | – | – | – | –
CCOc1cccc(/C=N/NC(=O)c2ccncc2)c1 | 1.25 µg/mL (≈ 4.64 µM) | – | – | – | –
N#Cc1ccc(/C=N/NC(=O)c2ccncc2)cc1 | 5 µg/mL (≈ 20 µM) | – | – | – | –
O=C(N/N=C/c1cccc([N+](=O)[O-])c1)c1ccncc1 | 5 µg/mL (≈ 18.5 µM) | – | – | – | –
NNC(=O)c1ccncc1 [ISONIAZID] | 0.2 µg/mL (≈ 1.46 µM) | – | – | – | –

Source: ChEMBL document CHEMBL1141661, “Synthesis and anti-mycobacterial activity of (E)-N'-(monosubstituted-benzylidene)isonicotinohydrazide derivatives” (Eur J Med Chem, 2008)
